≈ marks a conversion by molar mass, not a printed value. Calls of active or inactive are those of the source. No cut-off for these calls is given here.
Tests used:
Escherichia coli [1] = experiment: Antimicrobial activity against Escherichia coli NCIM 2068/ATCC 11105 at 25 ug/mL after 24 hrs by disc diffusion method; type: functional; details: NCIM 2068/ATCC 11105, 24 h, read-out: DIZ
Summary of the method: (§1)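 NCIM cultures were used. Test solutions in DMSO, diluted from a 1 mg mL-1 stock to 12.5, 25 or 50 µg mL-1, were loaded onto sterile 5 mm filter-paper discs and dried. Nutrient agar was spread with 100 µL of 24 h bacterial suspension (10^8 cells mL-1). Incubation was 37 ± 1 °C for 24 h, and inhibition-zone diameter was read. DMSO served as control, with tetracyclin and streptomycin (50 µg mL-1) discs as standards. Triplicate, averaged.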

Staphylococcus aureus [2] = experiment: Antimicrobial activity against methicillin-resistant Staphylococcus aureus at 25 ug/mL after 24 hrs by disc diffusion method; type: functional, organism-based
Proteus vulgaris [3] = experiment: Antimicrobial activity against Proteus vulgaris NCIM 2027/ATCC 13315 at 12.5 ug/mL after 24 hrs by disc diffusion method; type: functional; details: NCIM 2027/ATCC 13315, 24 h, read-out: DIZ; summary of the method: as §1
Escherichia coli [4] = experiment: Antimicrobial activity against Escherichia coli NCIM 2068/ATCC 11105 at 50 ug/mL after 24 hrs by disc diffusion method; type: functional; details: NCIM 2068/ATCC 11105, 24 h, read-out: DIZ; summary of the method: as §1
Bacillus subtilis [5] = experiment: Antimicrobial activity against Bacillus subtilis NCIM 2063/ATCC 6633 at 25 ug/mL after 24 hrs by disc diffusion method; type: functional; details: NCIM 2063/ATCC 6633, 24 h, read-out: DIZ; summary of the method: as §1
Staphylococcus aureus [6] = experiment: Antimicrobial activity against Staphylococcus aureus NCIM 2079/ATCC 6538P at 50 ug/mL after 24 hrs by disc diffusion method; type: functional; details: read-out: DIZ; summary of the method: as §1
Staphylococcus aureus [7] = experiment: Antimicrobial activity against Staphylococcus aureus NCIM 2079/ATCC 6538P at 25 ug/mL after 24 hrs by disc diffusion method; type: functional; details: read-out: DIZ; summary of the method: as §1
Staphylococcus aureus [8] = experiment: Antimicrobial activity against methicillin-resistant Staphylococcus aureus at 1000 ug/mL after 24 hrs by disc diffusion method; type: functional; details: for zone of inhibition at 1000 µg/mL: read-out: DIZ
Summary of the method: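 Disc diffusion on nutrient agar. Compound at 1 mg mL-1 (1000 µg mL-1) in DMSO was loaded onto 5 mm sterile filter-paper discs and dried. Plates were spread with 100 µL of a 24 h culture at 10^8 cells mL-1. Incubated at 37 ± 1 °C for 24 h; inhibition zone diameters recorded. DMSO control disc. Triplicate, averaged.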

Escherichia coli [9] = experiment: Antimicrobial activity against Escherichia coli NCIM 2068/ATCC 11105 at 12.5 ug/mL after 24 hrs by disc diffusion method; type: functional; details: NCIM 2068/ATCC 11105, 24 h, read-out: DIZ; summary of the method: as §1
Proteus vulgaris [10] = experiment: Antimicrobial activity against Proteus vulgaris NCIM 2027/ATCC 13315 at 25 ug/mL after 24 hrs by disc diffusion method; type: functional; details: NCIM 2027/ATCC 13315, 24 h, read-out: DIZ; summary of the method: as §1
Bacillus subtilis [11] = experiment: Antimicrobial activity against Bacillus subtilis NCIM 2063/ATCC 6633 at 1000 ug/mL after 24 hrs by disc diffusion method; type: functional, organism-based
Escherichia coli [12] = experiment: Antimicrobial activity against Escherichia coli NCIM 2068/ATCC 11105 at 1000 ug/mL after 24 hrs by disc diffusion method; type: functional, organism-based
Bacillus subtilis [13] = experiment: Antimicrobial activity against Bacillus subtilis NCIM 2063/ATCC 6633 at 12.5 ug/mL after 24 hrs by disc diffusion method; type: functional; details: for zone of inhibition at 12.5 µg/mL: NCIM 2063/ATCC 6633, 24 h, read-out: DIZ; summary of the method: as §1
[14] = test system: Mycobacterium tuberculosis; experiment: Antimycobacterial activity against multidrug-susceptible Mycobacterium tuberculosis H37Rv ATCC 27294 after 4 weeks; type: functional; details: H37Rv ATCC 27294, 672 h
Summary of the method: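 Lowenstein-Jensen proportion method. Drug at 6.25, 12.5, 25, 50 and 100 µg mL-1 in LJ medium slants, set overnight. Inoculated with 4 mg mL-1 suspension by 3 mm loop, 37 °C, 4 weeks. MIC is the lowest concentration fully inhibiting growth, by CFU versus medium, inoculated and DMSO controls. Three independent determinations.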

Bacillus subtilis [15] = experiment: Antimicrobial activity against Bacillus subtilis NCIM 2063/ATCC 6633 at 50 ug/mL after 24 hrs by disc diffusion method; type: functional; details: NCIM 2063/ATCC 6633, 24 h, read-out: DIZ; summary of the method: as §1
Proteus vulgaris [16] = experiment: Antimicrobial activity against Proteus vulgaris NCIM 2027/ATCC 13315 at 1000 ug/mL after 24 hrs by disc diffusion method; type: functional, organism-based
Staphylococcus aureus [17] = experiment: Antimicrobial activity against methicillin-resistant Staphylococcus aureus at 12.5 ug/mL after 24 hrs by disc diffusion method; type: functional, organism-based
Staphylococcus aureus [18] = experiment: Antimicrobial activity against Staphylococcus aureus NCIM 2079/ATCC 6538P at 12.5 ug/mL after 24 hrs by disc diffusion method; type: functional; details: for zone of inhibition at 12.5 µg/mL: read-out: DIZ; summary of the method: as §1
Staphylococcus aureus [19] = experiment: Antimicrobial activity against Staphylococcus aureus NCIM 2079/ATCC 6538P at 1000 ug/mL after 24 hrs by disc diffusion method; type: functional, organism-based
Staphylococcus aureus [20] = experiment: Antimicrobial activity against methicillin-resistant Staphylococcus aureus at 50 ug/mL after 24 hrs by disc diffusion method; type: functional, organism-based
Proteus vulgaris [21] = experiment: Antimicrobial activity against Proteus vulgaris NCIM 2027/ATCC 13315 at 50 ug/mL after 24 hrs by disc diffusion method; type: functional; details: NCIM 2027/ATCC 13315, 24 h, read-out: DIZ; summary of the method: as §1

Row | SMILES | zone of inhibition at 25 µg/mL (Escherichia coli [1]) [mm] | diameter of the inhibition zone (DIZ) (Staphylococcus aureus [2]) | zone of inhibition at 12.5 µg/mL (Proteus vulgaris [3]) [mm] | zone of inhibition at 50 µg/mL (Escherichia coli [4]) [mm] | zone of inhibition at 25 µg/mL (Bacillus subtilis [5]) [mm] | zone of inhibition at 50 µg/mL (Staphylococcus aureus [6]) [mm] | zone of inhibition at 25 µg/mL (Staphylococcus aureus [7]) [mm] | zone of inhibition at 1000 µg/mL (Staphylococcus aureus [8]) [mm] | zone of inhibition at 12.5 µg/mL (Escherichia coli [9]) [mm] | zone of inhibition at 25 µg/mL (Proteus vulgaris [10]) [mm] | diameter of the inhibition zone (DIZ) (Bacillus subtilis [11]) | diameter of the inhibition zone (DIZ) (Escherichia coli [12]) | zone of inhibition at 12.5 µg/mL (Bacillus subtilis [13]) [mm] | MIC [14] [µg/mL] | zone of inhibition at 50 µg/mL (Bacillus subtilis [15]) [mm] | diameter of the inhibition zone (DIZ) (Proteus vulgaris [16]) | diameter of the inhibition zone (DIZ) (Staphylococcus aureus [17]) | diameter of the inhibition zone (DIZ) (Staphylococcus aureus [19]) | diameter of the inhibition zone (DIZ) (Staphylococcus aureus [20]) | zone of inhibition at 50 µg/mL (Proteus vulgaris [21]) [mm] | other results
1 | CC1=C(C(=O)Nc2ccc(C)cc2)C(c2ccc[nH]2)C(C(=O)Nc2ccc(C)cc2)=C(C)N1 | 19 | inactive | 10 | 22 | 11 | 12 | 11 | 10 | 14 | 14 | inactive | inactive | 7 | 12.5 (≈ 28.4 µM) | 13 | inactive | inactive | inactive | inactive | 18 | zone of inhibition at 12.5 µg/mL (Staphylococcus aureus [18]): 9 mm
2 | CC1=C(C(=O)Nc2ccc(C)cc2)C(c2ccccn2)C(C(=O)Nc2ccc(C)cc2)=C(C)N1 | 10 | inactive | 9 | 14 | 10 | 12 | 10 |  | 8 | 12 | inactive | inactive | 9 | > 25 | 12 | inactive | inactive | inactive | inactive | 16 | diameter of the inhibition zone (DIZ) (Staphylococcus aureus [8]): inactive; zone of inhibition at 12.5 µg/mL (Staphylococcus aureus [18]): 8 mm
3 | CCc1ccc(C2C(C(=O)Nc3ccccc3)=C(C)NC(C)=C2C(=O)Nc2ccccc2)cc1 | 13 | inactive | 9 | 15 | 13 | 16 | 11 |  | 10 | 14 | inactive | inactive | 11 | > 25 | 21 | inactive | inactive | inactive | inactive | 16 | diameter of the inhibition zone (DIZ) (Staphylococcus aureus [8]): inactive; zone of inhibition at 12.5 µg/mL (Staphylococcus aureus [18]): 8 mm
4 | CN(C)[C@@H]1C(O)=C(C(N)=O)C(=O)[C@@]2(O)C(O)=C3C(=O)c4c(O)cccc4[C@@](C)(O)[C@H]3C[C@@H]12 [TETRACYCLINE] |  |  |  | 25 |  | 22 |  | 15 |  |  | inactive | inactive |  |  | 20 | inactive |  | inactive | inactive | 21 | 
5 | CC1=C(C(=O)Nc2ccccc2)C(c2ccco2)C(C(=O)Nc2ccccc2)=C(C)N1 | 15 | inactive | 8 | 18 | 14 | 14 | 12 | 10 | 12 | 13 | inactive | inactive | 10 | > 25 | 16 | inactive | inactive | inactive | inactive | 17 | zone of inhibition at 12.5 µg/mL (Staphylococcus aureus [18]): 8 mm
6 | NC(=O)c1cnccn1 [PYRAZINAMIDE] |  |  |  |  |  |  |  |  |  |  |  |  |  | 32 (≈ 260 µM) |  |  |  |  |  |  | 
7 | CC1=C(C(=O)Nc2ccccc2C)C(c2ccccn2)C(C(=O)Nc2ccccc2C)=C(C)N1 | 17 | inactive | 10 | 19 | 8 | 15 | 12 | 8 | 14 | 12 | inactive | inactive |  | 25 (≈ 55.2 µM) | 10 | inactive | inactive | inactive | inactive | 16 | diameter of the inhibition zone (DIZ) (Bacillus subtilis [13]): inactive; diameter of the inhibition zone (DIZ) (Staphylococcus aureus [18]): inactive
8 | CN[C@@H]1[C@H](O[C@H]2[C@H](O[C@H]3[C@H](O)[C@@H](O)[C@H](N=C(N)N)[C@@H](O)[C@@H]3N=C(N)N)O[C@@H](C)[C@]2(O)C=O)O[C@@H](CO)[C@H](O)[C@H]1O [STREPTOMYCIN] |  |  |  | 23 |  | 21 |  | 18 |  |  | inactive | inactive |  |  | 22 | inactive |  | inactive | inactive | 26 | 
